Screening data (PubChem BioAssay)
KCNK3 block: human KCNK3 channel inhibition, primary screen; O14649; CHO-KCNK3 thallium flux, FluxOR fluorescence; stronger effect = lower value; B-score at 10 µM; 340,000 compounds, 0.84% hits;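 active = B-score under library mean minus 4 SD, starting fluorescence ratio at most library mean plus 5 SD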;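 note: more negative B-score means stronger inhibition of thallium flux through KCNK3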
Target sequence (O14649 whole entry, looked up): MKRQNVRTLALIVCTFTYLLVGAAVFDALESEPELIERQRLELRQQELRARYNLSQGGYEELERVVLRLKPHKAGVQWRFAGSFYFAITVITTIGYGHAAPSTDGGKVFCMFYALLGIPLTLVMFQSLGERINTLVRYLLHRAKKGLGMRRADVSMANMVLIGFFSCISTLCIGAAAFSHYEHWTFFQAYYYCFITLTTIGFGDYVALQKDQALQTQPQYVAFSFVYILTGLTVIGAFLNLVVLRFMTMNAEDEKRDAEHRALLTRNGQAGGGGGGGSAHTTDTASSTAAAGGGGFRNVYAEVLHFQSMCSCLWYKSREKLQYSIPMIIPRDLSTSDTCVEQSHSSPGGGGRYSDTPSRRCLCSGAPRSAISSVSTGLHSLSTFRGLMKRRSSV
hERG rescue: shields human hERG channel from block by proarrhythmic agents; CHO-hERG, FluxOR thallium flux, dofetilide IC70 present; 310,000 compounds, 0.51% hits; Q12809; activation (rescue from dofetilide block), less the hit threshold, % at 10 µM; AID 1511;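 active = activation above the mean of controls blocked by dofetilide plus 5 SD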;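 note: thallium influx through hERG after potassium depolarization seen as dye fluorescence rise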
KCNQ1 block: inhibitors of human KCNQ1 potassium channel; P51787; B-score at 10 µM; AID 2642; 310,000 compounds, 1.3% hits; CHO-K1 KCNQ1, FluxOR thallium flux fluorescence; stronger effect = higher value;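 active = compounds whose thallium flux B-score, printed positive for inhibition, exceeds three library SD while starting fluorescence stays within three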;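 note: channel opened by potassium depolarization with thallium stimulus after 20 min compound exposure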
KCNK9 block: blocks the human KCNK9 two-pore domain potassium channel. Q9NPC2. HEK293 KCNK9, FluxOR thallium flux fluorescence; stronger effect = lower value. B-score at 10 µM. 310,000 compounds, 1.2% hits;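 active = ratio B-score over 3 SD below the library mean, with starting fluorescence within 5 SD of its mean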;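 note: negative B-score means less thallium flux so channel inhibition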
KCNQ1 act: potentiators or activators of human KCNQ1 potassium channel; P51787; CHO-K1 KCNQ1, thallium flux FluxOR fluorescence; stronger effect = higher value; B-score at 10 µM; 310,000 compounds, 0.35% hits;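 active = fluorescence ratio B-score, a plate-corrected score, at least three library SD, with initial intensity B-score within 5 SD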
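Doses: Single concentration per compound, DMSO matched to controls | Test system: KCNQ1-transfected CHO-K1 cells | Timing: 90 min dye loading and 20 min compound exposure, both at room temperature | Measured by: Kinetic FluxOR thallium fluorescence, 10-s 1-Hz baseline, 110-s post-stimulus read | Medium: Assay buffer with matched DMSO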
Kir21 inh: blocks the mouse Kir2.1 inward-rectifier potassium channel | 310,000 compounds, 0.85% hits | AID 1672 | B-score at 10 µM | HEK293-Kir2.1, FluxOR thallium flux fluorescence; stronger effect = lower value | P35561;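 active = fluorescence ratio B-score at or below minus 3 SD of library scores, with starting-brightness B-score within 2 SD, cut at about -4.2 in these data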;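 note: channel flux triggered by added potassium and thallium sulfate stimulus; B-score of peak minus minimum fluorescence over baseline after thallium stimulus; more negative B-score means stronger Kir2.1 block with less thallium influx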
Each line names hits and unclear results; the compound was inactive in the other large screens. Compounds with a hit are over-represented: about 3.7% of the library has one in this group of screens.

Cc1ccc2c(c1)c1c(n2CC(O)CNC2CCCCC2)CCCC1 (stereo unspecified)	Kir21 inh -7.9
CC1=C(CC(=O)c2ccc(Cl)cc2)C(=O)c2ccccc2C1=O	KCNK9 block -6.7
Cc1ccc(-n2c(=S)[nH]c3sc4c(c3c2=O)CCC4)cc1	KCNQ1 act 8
COc1ccccc1CNS(=O)(=O)c1ccc(-n2cccn2)cc1	none
CCCN1CCN(C(=O)CCn2c(=O)c3cccn3c3cccnc32)CC1	none
C/C(=N/Nc1nc(-c2ccccc2F)nc2ccccc12)c1ccccc1O	KCNQ1 block 7, KCNK9 block -7.3
Cc1cc(Br)ccc1NC(=O)CSCc1c(C)noc1C	none (no result: hERG rescue, KCNQ1 block, KCNK9 block, KCNQ1 act, Kir21 inh)
CC(=O)c1ccc(NC(=O)CN2CCC(NC(=O)C3CCCCC3)CC2)cc1	hERG rescue 6.1
COc1cc(OC)c(OC)cc1CN1CCN(Cc2ccc(SC)cc2)CC1	Kir21 inh -5.51
CCN1CCN(Cc2c(C)[nH]c3ccc(C(=O)OC)cc3c2=O)CC1	hERG rescue 5.6
Cc1cc(C)c(C(=O)c2ccc(C(=O)N3CCCCC3)cc2)c(C)c1	hERG rescue 14
CCCCNCCOCCOc1ccccc1-c1ccccc1	Kir21 inh -10
COc1ccc2sc(C)[n+](C)c2c1	hERG rescue 4.6
COc1ccc(-c2ccc3c(c2)S(=O)(=O)c2cccc(C(=O)N4CCN(c5c(Cl)cncc5Cl)CC4)c2C3=O)cc1OC	none (no result: hERG rescue, KCNQ1 block, KCNK9 block, KCNQ1 act, Kir21 inh)
C=CCc1cc(C)ccc1OCCOCCN1CCN(C)CC1	none
CCOc1ccc(-n2cc(C(=O)c3cc(Cl)ccc3O)cc(C#N)c2=O)cc1	KCNQ1 block 8
Cc1cc(C)c(Cn2cnc(-c3ccc([N+](=O)[O-])cc3)c2)c(C)c1	KCNQ1 block 6
CC(C)(C)n1nnnc1C(c1cccc(C#N)c1)N1CCCCCC1 (stereo unspecified)	none
CC(/C=C(\NC(=O)c1ccccc1)C(=O)N=Nc1c(O)[nH]c2ccc(C)cc12)=C\c1ccccc1	KCNQ1 block 6
N=c1n(Cc2ccccc2Cl)c2ccccc2n1CC(O)c1ccco1 (stereo unspecified)	Kir21 inh -5.2
CN(CCCNC(=O)c1cc2c(Cl)nc3ccccc3c2s1)Cc1ccccc1	Kir21 inh -4.97
CSC(=NC#N)N1CCN(C(=NC#N)SC)CC1	none
CCOc1ccc(S(=O)(=O)N2CCN(C(=O)C3CSC4(C)CCC(=O)N34)CC2)cc1 (stereo unspecified)	none (no result: hERG rescue, KCNQ1 block, KCNK9 block, KCNQ1 act, Kir21 inh)
CN(C(=O)CSc1nc2ccc(Br)cc2c(=O)n1Cc1ccco1)C1CCS(=O)(=O)C1 (stereo unspecified)	none
CC1CCN(CCOCCOc2ccc(Cl)cc2Br)CC1	KCNQ1 block 6
Cc1cc(NC(=O)c2ccc(Cl)cc2Cl)no1	none
CCn1nc(C(=O)N[C@@H](CCSC)c2nc3ccccc3[nH]2)c2ccccc2c1=O	none
COc1ccc(C2C(C(C)=O)=C(Nc3ccccc3)CC(C)(O)C2C(C)=O)cc1OC (stereo unspecified)	none
CCCc1cc(-c2[nH]ncc2-c2ccc3c(c2)OCCCO3)c(O)cc1O	KCNQ1 block 6
O=C(Nc1ccccc1)NC1CC2CCC(C1)N2Cc1nnnn1Cc1ccc2c(c1)OCO2 (stereo unspecified)	none
CN(C)S(=O)(=O)c1cccc(NC(=S)N/N=C/c2ccc(O)c(O)c2O)c1	Kir21 inh -5.4
CCOC(=O)c1cc([N+](=O)[O-])sc1NC(=O)c1ccc(S(=O)(=O)N2CC3(C)CC2CC(C)(C)C3)cc1 (stereo unspecified)	KCNQ1 block 8
Cc1ccc2c(c1)[C@@H]1[C@H](CO2)[C@H](c2ccccc2)[C@@]2(C)C(=O)N[C@H](C)C(=O)N12	none (no result: hERG rescue, KCNQ1 block, KCNK9 block, KCNQ1 act, Kir21 inh)
Cc1ccc(NC(=O)c2ccccc2NS(=O)(=O)c2ccc(Cl)s2)cc1	KCNK9 block -7.5
CCN1CCc2c(sc(NC(=O)c3cc4ccccc4cc3OC)c2C(N)=O)C1	none
CCc1ccc(OC(=O)Nc2ccccc2)cc1	none
CCCCCCCCCS(=O)(=O)N/N=C/c1cccc([N+](=O)[O-])c1	KCNQ1 block 8
Cc1cc(C)c(-n2c(SCCS(=O)(=O)c3ccc(F)cc3)n[nH]c2=O)c(C)c1	none
Cc1cc(C)n(CC(=O)NC2CCCc3c2cnn3-c2ccc(C)c(C)c2)n1 (stereo unspecified)	none
CSC1=NSC2=NC(=O)/C(=C\c3coc4ccccc4c3=O)C(=N)N12	none (no result: hERG rescue, KCNQ1 block, KCNK9 block, KCNQ1 act, Kir21 inh)
